In brackets after ≈: the same amount, converted by molar mass.

For one assay, the system named is Staphylococcus aureus. In words: Antibacterial activity against Staphylococcus aureus ATCC 29213 assessed as change in MIC by agar odilution method after serial passages in presence of antibiotic relative to control.
Conditions: not given
The class given is functional, ATCC29213. The gist of the method: (§1)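 Serial passage under drug. Inoculum was ~1 × 10^6 CFU/ml from overnight MHA growth, in 1 ml MHB at 35°C for 24 h. Drug ranged from 4 log2 steps above to 3 log2 steps below the MIC. […] MIC change is given as log2 steps.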
Consider `COc1cc(Cc2cnc(N)nc2N)cc(/C=C/C(=O)N2N=Cc3ccccc3C2c2cnc(N(C)C)nc2)c1OC` (configuration not stated), for which the “fold change (FC)” value stood at 3.

For another assay, the system named is Staphylococcus epidermidis. In words: Antibacterial activity against methicillin-resistant, vancomycin-intermediate coagulase-negative Staphylococcus epidermidis 225 by agar dilution method.
Conditions: not given
The format is functional. The gist of the method:
(§2)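 Agar dilution on Mueller-Hinton agar per CLSI guidelines. S. aureus ATCC 29213 and E. faecalis ATCC 29212 were run with each set, and test MICs were accepted only when the control strains fell within acceptable ranges.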
In general terms: In agar dilution the substance is mixed into plates at graded concentrations.
As usually defined, the MIC is the lowest concentration found to suppress growth. Low readings indicate a more susceptible organism, high ones a less susceptible organism. Regarding `COc1cc(Cc2cnc(N)nc2N)cc(/C=C/C(=O)N2N=Cc3ccccc3C2c2cnc(N(C)C)nc2)c1OC` (configuration not stated), the lowest concentration to inhibit growth (MIC) was 0.25 µg/mL (≈ 0.442 µM).

A further assay has as its system Staphylococcus aureus. Put plainly: Antibacterial activity against methicillin-susceptible Staphylococcus aureus by agar dilution method. The format is functional.
Conditions: not given
The gist of the method: as §2
The MIC50 is the lowest concentration that inhibits either 50% of growth or 50% of the strains tested, depending on the study. The term MIC90 denotes an inhibitory concentration at the 90% level, which refers to growth in some studies and to a panel of isolates in others. Low values mean higher susceptibility, high ones lower susceptibility. As to `COc1cc(Cc2cnc(N)nc2N)cc(/C=C/C(=O)N2N=Cc3ccccc3C2c2cnc(N(C)C)nc2)c1OC` (configuration not stated), the MIC50 was 0.03 µg/mL (≈ 0.053 µM) and the MIC90 turned out to be 0.25 µg/mL (≈ 0.442 µM).

In another assay the test system is Staphylococcus aureus. Put plainly: Antibacterial activity against Staphylococcus aureus 505 assessed as change in MIC by agar dilution method after serial passages in presence of antibiotic relative to control.
Conditions: not given
The format is functional. The gist of the method:
as §1
With `COc1cc(Cc2cnc(N)nc2N)cc(/C=C/C(=O)N2N=Cc3ccccc3C2c2cnc(N(C)C)nc2)c1OC` (configuration not stated), the “fold change (FC)” value came out at 8.

The subject of a further assay is Staphylococcus epidermidis. In words: Antibacterial activity against coagulase-negative Staphylococcus epidermidis 197 assessed as change in MIC by agar dilution method after serial passages in presence of antibiotic relative to control. The format is functional.
Conditions: not given
The gist of the method:
as §1
On to `COc1cc(Cc2cnc(N)nc2N)cc(/C=C/C(=O)N2N=Cc3ccccc3C2c2cnc(N(C)C)nc2)c1OC` (configuration not stated), for which the “fold change (FC)” value is 1.

The subject of a further assay is Staphylococcus aureus. Put plainly: Antibacterial activity against Tmp-resistant Staphylococcus aureus by agar dilution method. The class given is functional.
Conditions: not given
The gist of the method: (§3)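 MICs by agar dilution on Mueller-Hinton agar following CLSI guidelines. S. aureus ATCC 29213 and E. faecalis ATCC 29212 were run as quality controls with each set, and test-strain MICs were kept only if control MICs fell within acceptable ranges.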
In the case of `COc1cc(Cc2cnc(N)nc2N)cc(/C=C/C(=O)N2N=Cc3ccccc3C2c2cnc(N(C)C)nc2)c1OC` (configuration not stated), the MIC50 came to 0.25 µg/mL (≈ 0.442 µM) and the MIC90 was found to be 0.5 µg/mL (≈ 0.884 µM).

In the next assay the test system is Staphylococcus epidermidis. In words: Antibacterial activity against coagulase-negative Staphylococcus epidermidis 057 assessed as change in MIC by agar dilution method after serial passages in presence of antibiotic relative to control. The format is functional.
Conditions: not given
The gist of the method: as §1
As for `COc1cc(Cc2cnc(N)nc2N)cc(/C=C/C(=O)N2N=Cc3ccccc3C2c2cnc(N(C)C)nc2)c1OC` (configuration not stated), the “fold change (FC)” value is reported as 5.

The next assay deals with Staphylococcus epidermidis. In words: Antibacterial activity against methicillin-resistant coagulase-negative Staphylococcus epidermidis 074 by broth macrodilution method. The class given is functional.
Conditions: not given
`COc1cc(Cc2cnc(N)nc2N)cc(/C=C/C(=O)N2N=Cc3ccccc3C2c2cnc(N(C)C)nc2)c1OC` (configuration not stated) returned an MIC of 0.06 µg/mL (≈ 0.106 µM).

The next assay has as its system coagulase-negative staphylococci. In words: Antibacterial activity against Tmp-resistant coagulase-negative staphylococci by agar dilution method.
Conditions: not given
Regarding `COc1cc(Cc2cnc(N)nc2N)cc(/C=C/C(=O)N2N=Cc3ccccc3C2c2cnc(N(C)C)nc2)c1OC` (configuration not stated), the MIC50 was 0.125 µg/mL (≈ 0.221 µM) and the MIC90 is 0.5 µg/mL (≈ 0.884 µM).

The subject of a further assay is Staphylococcus aureus. Put plainly: Antibacterial activity against Staphylococcus aureus 145 assessed as change in MIC by agar dilution method after serial passages in presence of antibiotic relative to control. The class given is functional.
Conditions: not given
The gist of the method:
as §1
Take `COc1cc(Cc2cnc(N)nc2N)cc(/C=C/C(=O)N2N=Cc3ccccc3C2c2cnc(N(C)C)nc2)c1OC` (configuration not stated): the “fold change (FC)” value was 10.

Another assay concerns Staphylococcus epidermidis. In words: Antibacterial activity against coagulase-negative Staphylococcus epidermidis 051 assessed as change in MIC by agar dilution method after serial passages in the absence of antibiotic relative to control. The format is functional.
Conditions: not given
The gist of the method:
(§4)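 After drug-selective serial passage, selected clones were passaged 10 times in antibiotic-free MHB. MICs were then redetermined, and the change is expressed as log2 dilution steps.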
As to `COc1cc(Cc2cnc(N)nc2N)cc(/C=C/C(=O)N2N=Cc3ccccc3C2c2cnc(N(C)C)nc2)c1OC` (configuration not stated), the “fold change (FC)” value is on record as -6.

The next assay has as its system Staphylococcus epidermidis. In words: Antibacterial activity against coagulase-negative Staphylococcus epidermidis 051 assessed as change in MIC by agar dilution method after serial passages in presence of antibiotic relative to control. The format is functional.
Conditions: not given
Summed up: as §1
`COc1cc(Cc2cnc(N)nc2N)cc(/C=C/C(=O)N2N=Cc3ccccc3C2c2cnc(N(C)C)nc2)c1OC` (configuration not stated): the “fold change (FC)” value came to 11.

Another assay deals with Staphylococcus epidermidis. Put plainly: Antibacterial activity against methicillin-susceptible coagulase-negative Staphylococcus epidermidis 051 by broth macrodilution method. The class given is functional.
Conditions: not given
`COc1cc(Cc2cnc(N)nc2N)cc(/C=C/C(=O)N2N=Cc3ccccc3C2c2cnc(N(C)C)nc2)c1OC` (configuration not stated) registered an MIC of 0.125 µg/mL (≈ 0.221 µM).

The subject of the next assay is Staphylococcus aureus. In words: Antibacterial activity against methicillin-susceptible Staphylococcus aureus ATCC 29213 by broth macrodilution method. The class given is functional. As to conditions: ATCC29213.
Compound `COc1cc(Cc2cnc(N)nc2N)cc(/C=C/C(=O)N2N=Cc3ccccc3C2c2cnc(N(C)C)nc2)c1OC` (configuration not stated) came in with an MIC of 0.06 µg/mL (≈ 0.106 µM).

For another assay, the system named is Staphylococcus epidermidis. Put plainly: Antibacterial activity against coagulase-negative Staphylococcus epidermidis 345 assessed as change in MIC by agar dilution method after serial passages in presence of antibiotic relative to control. The class given is functional.
Conditions: not given
The gist of the method: as §1
For the compound `COc1cc(Cc2cnc(N)nc2N)cc(/C=C/C(=O)N2N=Cc3ccccc3C2c2cnc(N(C)C)nc2)c1OC` (configuration not stated), the “fold change (FC)” value was 12.

A further assay has as its system Staphylococcus aureus. In words: Antibacterial activity against Staphylococcus aureus 145.
Conditions: not given
In turn, `COc1cc(Cc2cnc(N)nc2N)cc(/C=C/C(=O)N2N=Cc3ccccc3C2c2cnc(N(C)C)nc2)c1OC` (configuration not stated) returned an MIC of 0.25 µg/mL (≈ 0.442 µM).

Another assay deals with Staphylococcus epidermidis. In words: Antibacterial activity against coagulase-negative Staphylococcus epidermidis 225 assessed as change in MIC by agar dilution method after serial passages in the absence of antibiotic relative to control. The format is functional.
Conditions: not given
The gist of the method:
as §4
Turning to `COc1cc(Cc2cnc(N)nc2N)cc(/C=C/C(=O)N2N=Cc3ccccc3C2c2cnc(N(C)C)nc2)c1OC` (configuration not stated), the “fold change (FC)” value was -7.

Another assay relates to Staphylococcus epidermidis. In words: Antibacterial activity against coagulase-negative Staphylococcus epidermidis 345 by agar dilution method. The format is functional.
Conditions: not given
Summed up:
as §3
The compound `COc1cc(Cc2cnc(N)nc2N)cc(/C=C/C(=O)N2N=Cc3ccccc3C2c2cnc(N(C)C)nc2)c1OC` (configuration not stated) had an MIC of 0.06 µg/mL (≈ 0.106 µM).

For another assay, the system named is Staphylococcus epidermidis. Put plainly: Antibacterial activity against coagulase-negative Staphylococcus epidermidis 345 assessed as change in MIC by agar dilution method after serial passages in the absence of antibiotic relative to control. The class given is functional.
Conditions: not given
Summed up:
as §4
As for `COc1cc(Cc2cnc(N)nc2N)cc(/C=C/C(=O)N2N=Cc3ccccc3C2c2cnc(N(C)C)nc2)c1OC` (configuration not stated), the “fold change (FC)” value is listed as -7.
